Measured values as given in PMC5565762 (International Journal for Parasitology: Drugs and Drug …, 2017).

Assays:
[1] = system: redox biosensor hGrx-roGFP2 in bloodstream T. b. brucei; assay: Intracellular redox changes in T. brucei redox reporter cell line; assay type: cell-based, Trypanosoma brucei brucei; settings: for oxidation of the biosensor: 4 h, 0.54 μM 13, 1.49 μM 15, 78 nM suramin, 25 μM menadione
Outline: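 The strain 427 line 449 bloodstream reporter line expresses hGrx-roGFP2, induced with 1 μg/mL oxytetracycline for 24 h. Parasites at 2 × 10^6/mL were treated for 4 h at 37 °C with test compound, 25 μM menadione, 78 nM suramin or 1% DMSO. A parallel sample then received 1 mM DTT for 15 min. Cells were stained with PI (2 μg/mL) and GFP (530/40 nm) was read on PI-negative cells by flow cytometry. Values are % biosensor reduction versus DMSO without DTT; triplicates, SD.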

Bloodstream T. b. brucei [2] = assay: Glucose consumption; assay type: cell-based, Trypanosoma brucei brucei; settings: compound at its EC50, 4 h
Outline: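 Bloodstream T. b. brucei were seeded at 5.3–5.8 × 10^6 parasites/mL in HMI-9 with 10% FBS (37 °C, 5% CO2). They were exposed for 4 h to test compound at a fixed concentration, or to suramin 78 nM, ebselen 5 μM, tri-thiazol 0.31 μM or 1% DMSO vehicle. Viable cells were counted in a Neubauer chamber, cells were spun down at 2000 g for 10 min, and supernatant glucose was measured on an analyzer. Consumption is given as g/L per million cells per hour; triplicates, SD.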

Bloodstream T. b. brucei [3] = assay: Inhibition of glucose uptake; assay type: cell-based, Trypanosoma brucei brucei; settings: 30 min
[4] = system: murine macrophages (cell line J774); assay: Viability assay of murine macrophages; assay type: cell-based; settings: murine macrophages vs T. b. brucei
Outline: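 J774 murine macrophages were grown in DMEM with 10% FBS, penicillin and streptomycin at 37 °C in 5% CO2. Cells were exposed to 7 concentrations of test compound, each in triplicate, for 24 h, and viability was measured with WST-1 reagent as % of DMSO-treated control. EC50 was derived by fitting a sigmoidal Hill equation; SD.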

[5] = system: Bloodstream T. b. brucei (strain 427) cell line 449; assay: Viability assay of bloodstream trypanosomes; assay type: cell-based; settings: Trypanosoma brucei, 24 h
Outline: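 Bloodstream parasites at 5 × 10^5 cells/mL in HMI-9 with 10% FBS received test compound (5 μM final; nifurtimox 15 μM) or 1% DMSO, in triplicate, for 24 h at 37 °C and 5% CO2. Cells were diluted into PBS with 1% glucose, stained with propidium iodide (2 μg/mL) and counted by flow cytometry. Viability is the % of the DMSO-control cell count. EC50 came from 7-point curves (triplicates) fitted to a sigmoidal Hill equation; SD.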

## Cc1ccc(C(=O)Nc2ccc(S(=O)(=O)O)c3cc(S(=O)(=O)O)cc(S(=O)(=O)O)c23)cc1NC(=O)c1cccc(NC(=O)Nc2cccc(C(=O)Nc3cc(C(=O)Nc4ccc(S(=O)(=O)O)c5cc(S(=O)(=O)O)cc(S(=O)(=O)O)c45)ccc3C)c2)c1 [suramin]
[1]
  oxidation of the biosensor: did not induce redox changes
Bloodstream T. b. brucei [2]; vs DMSO
  capacity to metabolize glucose compared to the control condition: < 30%

## O=C(CCc1ccc(O)cc1)c1c(O)cc(O)cc1O [phloretin]
Bloodstream T. b. brucei [3]; 500 μM
  reduction of glucose uptake: 63%

## O=c1c2ccccc2[se]n1-c1ccccc1 [ebselen]
Bloodstream T. b. brucei [2]
  reduction of glucose consumption vs vehicle: 44%
Bloodstream T. b. brucei [2]; not statistically significant
  anti-proliferative activity with respect to the DMSO control: some anti-proliferative activity

## CC1CS(=O)(=O)CCN1/N=C/c1ccc([N+](=O)[O-])o1 (centres unmarked) [NFX, nifurtimox]
Bloodstream T. b. brucei [3]; 5X EC50 (13 2.7 μM, 15 7.45 μM, nifurtimox 50 μM)
  glucose uptake compared to vehicle treated cells: A similar outcome
[4]
  selectivity index (SI): ~10
[5]; read-out: EC50 against T. b. brucei
  EC50: ~10 µM
[5]; read-out: Parasite survival
  viability at 15 µM: 28.2 ± 5.5%

## CC1=CC(=O)c2ccccc2C1=O [menadione]
[1]
  oxidation of the biosensor: 60%
[1]; after 4 h treatment, 15 min with 1 mM DTT
  reversal of biosensor oxidation by DTT: fully reversible
